Data as given in ChEMBL document CHEMBL1122311, “beta-Adrenergic antagonists with multiple pharmacophores: persistent blockade of receptors” (J Med Chem, 1983).

How the values were obtained:
[1] = target: T1, Adrenergic receptor beta (Rattus norvegicus) (UniProt P18090+P10608+P26255); assay: % specific binding blocked by the compound fraction of 2.6(x10E-6) in beta adrenergic receptor from heart membranes, after serial wash
In short: (§1)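 Rat heart or lung membranes (ca. 500 or 150 μg protein) preincubated with compound 1 h at 30 °C, centrifuged, then washed five times (resuspend in buffer, 10 min at 30 °C, centrifuge). Residual specific (–)-[³H]dihydroalprenolol binding (5 nM, 20 min, 30 °C, 50 mM Tris/10 mM MgCl₂ pH 7.4; nonspecific defined with 10 μM (±)-alprenolol) compared with washed untreated membranes; percent inhibition, ≥2 experiments in triplicate.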

[2] = target: T1, Adrenergic receptor beta (Rattus norvegicus); assay: % specific binding blocked by the compound fraction of 2.6(x10E-6) in beta adrenergic receptor from lung membranes, after serial wash; type: tissue-based; in short: as §1
[3] = target: T1, Adrenergic receptor beta (Rattus norvegicus); assay: % specific binding blocked by the compound fraction of 2.6 (1x10E- 5) in beta adrenergic receptor from heart membranes, after serial wash; in short: as §1
[4] = target: T1, Adrenergic receptor beta (Rattus norvegicus); assay: % specific binding blocked by the compound fraction of 5.6 (1x10E- 5) in beta adrenergic receptor from heart membranes, after serial wash; in short: as §1
[5] = target: T1, Adrenergic receptor beta (Rattus norvegicus); assay: % specific binding blocked by the compound fraction of 5.6 (1x10E- 5) in beta adrenergic receptor from lung membranes, after serial wash; type: tissue-based; in short: as §1
[6] = target: T1, Adrenergic receptor beta (Rattus norvegicus); assay: % specific binding blocked by the compound fraction of 2.6 (1x10E- 5) in beta adrenergic receptor from lung membranes, after serial wash; type: tissue-based; in short: as §1
[7] = target: T1, Adrenergic receptor beta (Rattus norvegicus); assay: % specific binding blocked by the compound fraction of 5.6(x10E-6) in beta adrenergic receptor from heart membranes, after serial wash; in short: as §1
[8] = target: T1, Adrenergic receptor beta (Rattus norvegicus); assay: % specific binding blocked by the compound fraction of 5.6(x10E-6) in beta adrenergic receptor from lung membranes, after serial wash; type: tissue-based; in short: as §1

| Binding [1] [%] | Binding [2] [%] | Binding [3] [%] | Binding [4] [%] | Binding [5] [%] | Binding [6] [%] | Binding [7] [%] | Binding [8] [%] | SMILES |
| --- | --- | --- | --- | --- | --- | --- | --- | --- |
| 42.5 | 77 |  |  |  |  |  |  | C=CCc1ccccc1OCC(O)CNC(C)COCC(C)OCC(C)OCC(C)NCC(O)COc1ccccc1CC=C (configuration not stated) |
| 26 | 68 |  |  |  |  |  |  | C=CCc1ccccc1OCC(O)CNC(C)COCC(C)OCC(C)OCC(C)N(CC(O)COc1ccccc1CC=C)CC(O)COc1ccccc1CC=C (configuration not stated) |
|  |  | 0 | 0 | 0 | 0 |  |  | CC(N)COCC(C)OCC(C)OCC(C)N (configuration not stated) |
| 3.8 | 14 |  |  |  |  | 0 | 0 | C=CCc1ccccc1OCC(O)CNC(C)COC(C)COC(C)COCC(C)N (configuration not stated) |
